From ChEMBL document CHEMBL1139586, “A linear discrimination analysis based virtual screening of trichomonacidal lead-like compounds: outcomes of in silico studies supported by experimental results” (2005)

How the values were obtained:
Type in all cases: functional
[1] = tested on: Trichomonas vaginalis; test: In vitro cytostatic activity against Trichomonas vaginalis at a dose of 1 ug/ml after 24 hours
Procedure, shortened: (§1)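 T. vaginalis JH31A cultured in modified Diamond medium plus equine serum, 37 °C, 5% CO2. Compounds added at 100, 10 and 1 µg/ml 6 h post-seeding (0 h). Neubauer-chamber counts of viable parasites at 24 and 48 h. Cytostatic activity is the percentage growth inhibition relative to untreated controls.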

[2] = tested on: Trichomonas vaginalis; test: In vitro cytostatic activity against Trichomonas vaginalis at a dose of 1 ug/ml after 48 hours; procedure, shortened: as §1
[3] = tested on: Trichomonas vaginalis; test: In vitro cytostatic activity against Trichomonas vaginalis at a dose of 10 ug/ml after 24 hours; procedure, shortened: as §1
[4] = tested on: Trichomonas vaginalis; test: In vitro cytostatic activity against Trichomonas vaginalis at a dose of 10 ug/ml after 48 hours; procedure, shortened: as §1
[5] = tested on: Trichomonas vaginalis; test: In vitro cytocidal activity against Trichomonas vaginalis at a dose of 100 ug/ml after 24 hours
Procedure, shortened: (§2)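 T. vaginalis strain JH31A grown in modified Diamond medium with equine serum at 37 °C, 5% CO2. Test agents added 6 h after seeding (0 h). Viable protozoa counted by Neubauer chamber after 24 and 48 h incubation at 37 °C. Cytocidal activity is the percentage reduction in viable organisms relative to untreated controls, from microscopic counts.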

[6] = tested on: Trichomonas vaginalis; test: In vitro cytocidal activity against Trichomonas vaginalis at a dose of 100 ug/ml after 48 hours; procedure, shortened: as §2
[7] = tested on: Trichomonas vaginalis; test: In vitro cytocidal activity against Trichomonas vaginalis at a dose of 1 mg/mL after 24 hours; procedure, shortened: as §2
[8] = tested on: Trichomonas vaginalis; test: In vitro cytocidal activity against Trichomonas vaginalis at a dose of 1 mg/mL after 48 hours; procedure, shortened: as §2
[9] = tested on: Trichomonas vaginalis; test: In vitro cytocidal activity against Trichomonas vaginalis at a dose of 2 mg/ml after 24 hours; procedure, shortened: as §2
[10] = tested on: Trichomonas vaginalis; test: In vitro cytocidal activity against Trichomonas vaginalis at a dose of 2 mg/ml after 48 hours; procedure, shortened: as §2
[11] = tested on: Trichomonas vaginalis; test: In vitro cytocidal activity against Trichomonas vaginalis at a dose of 0.5 mg/ml after 24 hours; procedure, shortened: as §2
[12] = tested on: Trichomonas vaginalis; test: In vitro cytocidal activity against Trichomonas vaginalis at a dose of 0.5 mg/ml after 48 hours; procedure, shortened: as §2
[13] = tested on: Trichomonas vaginalis; test: In vitro cytocidal activity against Trichomonas vaginalis at a dose of 10 ug/ml after 48 hours; procedure, shortened: as §2
[14] = tested on: Trichomonas vaginalis; test: In vitro cytostatic activity against Trichomonas vaginalis at a dose of 100 ug/ml after 24 hours; procedure, shortened: as §1
[15] = tested on: Trichomonas vaginalis; test: In vitro cytostatic activity against Trichomonas vaginalis at a dose of 100 ug/ml after 48 hours; procedure, shortened: as §1

CN1CC(=O)Nc2cc([N+](=O)[O-])ccc21
Cytostatic activity [1]: 0% | Cytostatic activity [2]: 8.32% | Cytostatic activity [3]: 59.05% | Cytostatic activity [4]: 13.97% | Cytocidal activity [5]: 100% | Cytocidal activity [6]: 100%

Cc1ncc([N+](=O)[O-])n1CCO [METRONIDAZOLE]
Cytocidal activity [7]: 99.18% | Cytocidal activity [8]: 99.72% | Cytocidal activity [9]: 99.63% | Cytocidal activity [10]: 100% | Cytocidal activity [11]: 98.19% | Cytocidal activity [12]: 98.79%

CN1C(=O)C[N+](C)(C)c2ccc([N+](=O)[O-])cc21.[Cl-]
Cytostatic activity [1]: 0.17% | Cytostatic activity [2]: 0.78% | Cytostatic activity [3]: 72.85% | Cytostatic activity [4]: 1.13% | Cytocidal activity [5]: 100% | Cytocidal activity [6]: 100%

O=C1CN(CCCCCCCl)c2ccc([N+](=O)[O-])cc2N1
Cytostatic activity [1]: 8.76% | Cytostatic activity [2]: 0% | Cytostatic activity [3]: 79.28% | Cytostatic activity [4]: 30.56% | Cytocidal activity [5]: 99.15% | Cytocidal activity [6]: 99.83%

O=C1Nc2cc([N+](=O)[O-])ccc2N2CCCCC12 (centres undefined)
Cytostatic activity [1]: 0% | Cytostatic activity [2]: 0% | Cytostatic activity [3]: 57.45% | Cytostatic activity [4]: 75.15% | Cytocidal activity [5]: 98.43% | Cytocidal activity [6]: 100%

CN1C(=O)CN(CCCCCCl)c2ccc([N+](=O)[O-])cc21
Cytostatic activity [1]: 0% | Cytostatic activity [2]: 69.96% | Cytostatic activity [3]: 72.68% | Cytocidal activity [13]: 93.94% | Cytocidal activity [5]: 100% | Cytocidal activity [6]: 100%

O=C1Nc2cc([N+](=O)[O-])ccc2N2CCCC12 (centres undefined)
Cytostatic activity [1]: 11.09% | Cytostatic activity [2]: 17.32% | Cytostatic activity [3]: 33.48% | Cytostatic activity [4]: 54.22% | Cytocidal activity [5]: 59.99% | Cytocidal activity [6]: 100%

CN1CC(=O)N(C)c2cc([N+](=O)[O-])ccc21
Cytostatic activity [1]: 0% | Cytostatic activity [2]: 0% | Cytostatic activity [3]: 71.11% | Cytocidal activity [13]: 92.03% | Cytocidal activity [5]: 100% | Cytocidal activity [6]: 100%

O=C1Nc2cc([N+](=O)[O-])ccc2N2Cc3ccccc3CC12 (centres undefined)
Cytostatic activity [1]: 0% | Cytostatic activity [2]: 0% | Cytostatic activity [3]: 51.82% | Cytostatic activity [4]: 37.15% | Cytostatic activity [14]: 85.53% | Cytostatic activity [15]: 81.25%
